# Sampled rows, rich in hits. Any-hit rate of the full collection: about 3.5%.
# MrgX1 antagonist – antagonists of human MrgX1 receptor. Q96LB2. MRGX1-HEK293 calcium flux, Fluo-4, BAM8-22 antagonism; hits give low values. B-score at 10 µM. 310,000 compounds, 1.3% hits;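 active = calcium-response B-score plate-corrected more than 3 library SD below zero, starting fluorescence within 5 deviations, no agonist response on first addition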;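 note: peak minus trough fluorescence over baseline after final BAM8-22 challenge near maximal dose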
# Target sequence (Q96LB2 whole entry, looked up): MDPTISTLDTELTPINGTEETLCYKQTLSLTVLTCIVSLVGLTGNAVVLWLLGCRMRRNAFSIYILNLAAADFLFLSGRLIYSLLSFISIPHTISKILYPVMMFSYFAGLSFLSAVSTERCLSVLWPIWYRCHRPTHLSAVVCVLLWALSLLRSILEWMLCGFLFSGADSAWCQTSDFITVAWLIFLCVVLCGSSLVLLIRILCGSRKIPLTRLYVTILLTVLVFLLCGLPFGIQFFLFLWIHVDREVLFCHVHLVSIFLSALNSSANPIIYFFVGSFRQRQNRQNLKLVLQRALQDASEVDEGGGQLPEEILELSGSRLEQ
# MrgX1 allo act – allosterically activates human MrgX1 receptor signaling; MrgX1-HEK293, Fluo-4 calcium flux, FDSS; hits give high values; B-score at 10 µM; 310,000 compounds, 0.63% hits; AID 588675;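 active = plate-corrected calcium response at least 3 library SD above typical, normal starting fluorescence, not activating the receptor alone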;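 note: compound read alongside a low EC10 to EC30 dose of BAM8-22 agonist; peak minus trough fluorescence over baseline measured at the second addition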
# RGS4 inh – inhibitors of human RGS4; HEK293 M3R/RGS4 inducible, Fluo-4 calcium flux; hits give high values; triggered by carbachol at its EC20; AID 463165; 310,000 compounds, 0.45% hits; B-score at 10 µM;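 active = B-score, a plate-corrected calcium signal, over three deviations above library mean, with baseline fluorescence within five deviations of library mean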;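 note: RGS4 expression induced by doxycycline in cells with stable M3 receptor; B-score is computed from the integrated fluorescence ratio over baseline after carbachol; higher B-score means a larger calcium signal and so more RGS4 inhibition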
# Target sequence (P49798 whole entry, looked up): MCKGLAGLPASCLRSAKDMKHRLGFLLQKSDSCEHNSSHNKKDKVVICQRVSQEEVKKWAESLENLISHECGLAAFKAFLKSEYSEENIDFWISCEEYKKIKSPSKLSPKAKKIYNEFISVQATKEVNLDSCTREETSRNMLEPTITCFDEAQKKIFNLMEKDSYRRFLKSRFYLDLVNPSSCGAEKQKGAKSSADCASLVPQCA
# RGS4 pot – potentiators or activators of RGS4; HEK293 M3R/inducible RGS4, carbachol calcium flux Fluo4; hits give low values; B-score at 10 µM; 310,000 compounds, 0.92% hits; AID 463111;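 active = B-score of the integrated calcium signal more than 4 SD below the library mean, with starting fluorescence not abnormally high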;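 note: negative B-score means reduced calcium response which marks RGS4 activation or potentiation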
#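 Test system: HEK293 cells with stable M3R and inducible RGS4; also added: carbachol at ECmax as muscarinic agonist stimulus; schedule: dye loading 30 min 37 °C, buffer rest 30 min RT; technique: kinetic calcium fluorescence imaging with Fluo4-AM dye, 2 µM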
# MrgX1 agonist – activates human MrgX1 receptor signaling; Q96LB2; MrgX1-HEK293 cells, Fluo-4 calcium fluorescence, agonist mode; hits give high values; B-score at 10 µM; 310,000 compounds, 0.44% hits; AID 588627;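 active = calcium response B-score plate-corrected fluorescence ratio at least 3 library SD, with starting fluorescence B-score inside 5 SD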
#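 times = overnight plating, then 30 min 37 °C plus 30 min room-temperature dye loading | assay system = stable human MrgX1 HEK293 cell line | input = fifteen thousand cells per well | signal = kinetic calcium dye fluorescence, Fluo-4 NW | dosing = compound delivered in addition one of three | read-out = B-scored fluorescence response ratio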
# RGS4 block valid – RGS4 inhibitor validation. AID 492999. shares compounds with RGS4 inh. HEK293 M3R/RGS4, carbachol calcium Fluo-4 fluorescence; carbachol added at its EC20; 0 = buffer wells, 100 = carbachol control. 1,700 compounds, 65% hits. calcium response, % at 10 µM;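 active = duplicate-averaged calcium response above the buffer-only control mean plus 5 SD of those controls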;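 note: integrated fluorescence ratio F max minus min over baseline F0; higher response in RGS4-induced cells means RGS4 inhibition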
# RGS4 uninduced – non-induced cell nonspecific activity of RGS4 inhibitors; shares compounds with RGS4 inh; HEK293 M3R non-induced, carbachol calcium Fluo-4; submaximal (EC20) carbachol stimulus; buffer wells 0%, carbachol control wells 100%; activity (percent), % at 10 µM; 1,900 compounds, 20% hits; AID 493000; call rule not given here;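 note: RGS4 induction absent so cells express M3R without RGS4; higher means more calcium signal and flags a non-specific hit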
# RGS4 inh ctr2 – second RGS4 inhibitor counter-screen in uninduced cells lacking carbachol; shares compounds with RGS4 inh; 1,900 compounds, 22% hits; HEK293 M3R/RGS4 non-induced, Fluo-4 calcium, no carbachol; normalised: buffer wells 0%, carbachol wells 100%; calcium response (agonist-mode artifact), % at 10 µM; AID 493001;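 active = duplicate-averaged calcium rise in uninduced cells above buffer wells' mean plus 5 SD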
# * marks the source's active call; other numbers are inactive results; i = inactive; . = no result given.
SMILES,MrgX1 antagonist,MrgX1 allo act,RGS4 inh,RGS4 pot,MrgX1 agonist,RGS4 block valid,RGS4 uninduced,RGS4 inh ctr2
CCNC(=O)[C@H]1O[C@@H](n2cnc3c(N)ncnc32)[C@H](O)[C@@H]1O,i,i,9.8*,i,i,34%*,i,i
O=C(C(Cc1ccccc1)NS(=O)(=O)c1ccc(F)cc1)N1CCC2(CC1)OCCO2 (stereo not drawn),i,i,i,i,i,.,.,.
O=C(NC1CN2CCC1CC2)c1cc(Cl)c([N+](=O)[O-])c2nc[nH]c12 (stereo not drawn),i,i,i,i,i,.,.,.
C=CCN1C(=O)/C(=C/c2ccc(Br)s2)C(=O)NC1=S,-5.6*,i,11*,i,i,5.0%*,i,i
C=C(CO)CC1CC(O)[C@]2(C)OC3CC4OC5C[C@]6(C)O[C@]7(C)CCC8OC9C[C@]%10(C)OC%11C(C)=CC(=O)OC%11CC%10OC9C[C@@H](C)C8OC7CC6O[C@]5(C)C/C=C\C4OC3CC2O1 (stereo partly drawn),i,i,i,i,i,.,i,i
COc1ccc(Cn2c(O)c(/C=N/NC(=O)c3ccccc3O)c(=O)[nH]c2=O)cc1,i,i,i,i,i,.,i,i
O=C(N/N=C/c1c(O)n(CCc2ccccc2)c(=O)[nH]c1=O)c1ccccc1O,i,i,i,i,i,i,i,9.0%*
COc1cc2c(cc1OC)C(C(=O)NC(C)C)C1CCCCN1C2=O (stereo not drawn),i,i,i,i,i,.,.,.
CCOC(=O)c1c(C)c(P(=S)(N2CCOCC2)N2CCOCC2)n(C)c1C,i,i,i,i,i,.,.,.
Cc1cccc(-n2c(=S)[nH]c3ccccc3c2=O)n1,i,i,i,i,i,.,.,.
C=C1C(=O)O[C@@H]2C[C@@H](C)[C@@H]3C=CC(=O)[C@@]3(C)[C@@H](O)[C@H]12,i,i,5.2*,i,i,35%*,i,i
COc1ccc(-n2c(O)c(/C=C3\C=Nc4ccc(Br)cc43)c(=O)[nH]c2=O)c(OC)c1,i,i,26*,i,i,55%*,i,326%*
COc1cc(C)cc2oc(=O)c(CC(=O)N3C[C@H]4C[C@@H](C3)c3cccc(=O)n3C4)c(C)c12,i,i,i,i,i,.,.,.
COc1ccc(-n2c(/C=C/c3ccc(O)c(O)c3)nc3ccccc3c2=O)cc1,i,i,i,i,i,.,.,.
CCOC(=O)C1CCN(Cc2ccc(Cl)nc2)CC1,i,i,5.5*,i,i,9.5%*,30%*,i
CC(C)CC(NC(=O)CCCNC(=O)CCC(=O)OC1O[C@H]2OC3(C)CC[C@H]4[C@H](C)CCC(C1C)C24OO3)C(=O)O (stereo partly drawn),i,i,i,i,i,.,.,.
Nc1c(C(=O)NCc2ccco2)c2nc3ccccc3nc2n1CCN1CCOCC1,i,i,5.3*,i,i,14%*,42%*,16%*
CCN(CC(=O)Nc1ccc(C#N)c(Cl)c1)CC(=O)NC(C)(C)C,i,i,i,i,i,.,.,.
CN1C(=O)/C(=C/C=C/c2ccco2)C(=O)NC1=S,i,i,i,i,i,.,.,.
CC(=NCCN1CCCCC1)c1c(O)[nH]c(=O)[nH]c1=O,i,i,i,i,i,.,.,.
COc1ccc2c(c1)/C(=C/c1cnc[nH]1)C(=O)N2,i,i,i,i,i,.,.,.
Cc1ccc(-c2nc3ccccc3c(=O)n2-c2cc(C)ccn2)cc1,i,i,i,i,i,.,.,.
C=CCN1C(=O)NC(=O)/C(=C/C=C/c2ccccc2)C1=O,.,.,5.3*,i,.,26%*,i,18%*
COc1ccc(N2C(=O)NC(=O)/C(=C/c3ccc([N+](=O)[O-])s3)C2=O)cc1,i,i,6.1*,i,i,16%*,i,i
O=C(CN1CCCCC1)c1ccc(F)cc1,i,i,i,i,i,.,.,.
SMILES,MrgX1 antagonist,MrgX1 allo act,RGS4 inh,RGS4 pot,MrgX1 agonist,RGS4 block valid,RGS4 uninduced,RGS4 inh ctr2
O=C1NC(=O)C2(Cc3c(nc4ccccn4c3=O)N3CCCCCC32)C(=O)N1Cc1ccccc1 (stereo not drawn),i,i,.,.,i,.,.,.
COc1cccc(N2C(=O)NC(=O)/C(=C/c3ccc4c(c3)Cc3ccccc3-4)C2=O)c1,i,i,i,i,i,.,.,.
COc1ccccc1CCNC1CCC(C(C)(C)C)CC1 (stereo not drawn),i,i,i,i,i,.,.,.
CC/C(=N\N1CCCCC1)c1c(O)[nH]c(=O)[nH]c1=O,i,i,4.7*,i,i,8.5%*,i,i
O=C(N/N=C/c1c(O)n(Cc2ccccc2)c(=O)[nH]c1=O)c1ccncc1,i,i,i,i,i,.,34%*,i
CCCc1[nH]nc2c1C1(C(=O)N(Cc3ccccc3)c3ccccc31)C(C(=O)OC)=C(N)O2 (stereo not drawn),i,i,5.9*,i,i,19%*,30%*,i
O=c1[nH]c(=O)n(-c2ccc(F)cc2)c(O)c1/C=C1\C=Nc2ccccc21,i,i,i,i,i,.,.,.
COc1cc(/C=C/[N+](=O)[O-])ccc1O,i,i,26*,i,i,60%*,74%*,i
O=c1[nH]c(O)c(C=Nc2ccc(Cl)c(C(F)(F)F)c2)c(=O)[nH]1,i,i,i,i,i,.,.,.
COc1ccccc1N1C(=O)NC(=O)/C(=C/c2ccc([N+](=O)[O-])s2)C1=O,i,i,i,i,i,.,i,i
O=C1NC(=O)N(Cc2ccccc2)C(=O)/C1=C/c1cnc(-c2ccccc2)nc1,i,i,i,i,i,.,.,.
O=C1NC(=O)N(Cc2ccccc2)C(=O)/C1=C\C=C\c1ccco1,i,i,5.5*,i,28*,19%*,i,15%*
Cc1[nH]c2ccc(OC(F)(F)F)cc2c1CCNCc1cccc([N+](=O)[O-])c1,i,i,i,i,i,.,.,.
O=C(O)Cn1cc(/C=C2\C(=O)NC(=O)N(c3ccc(Cl)cc3)C2=O)c2ccccc21,i,i,i,i,i,.,.,.
Cc1ccccc1NC(=O)NCCN1CC1,i,i,i,i,i,.,.,.
